Assay [1] is described as follows: OD615 S. cerevisiae growth inhibition, permissive medium, pilot counter-assay, permissive growth control for S. cerevisiae lifespan shortening project (AID 705). Conditions: OD615, 24 h, at 10 µM, active compounds read high. The procedure, abridged: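 System: engineered DeaD yeast; Medium: permissive raffinose/galactose medium; Compound dosing: 10 µM single dose, 0.25% DMSO; Incubation: 4 h cell pre-growth, 24 h exposure at 30 °C; Technique: OD at 615 nm; Evaluation: growth inhibition from lowered OD615 after 24 h.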

Assay [2] can be described thus: Restrictive medium S. cerevisiae growth inhibition, OD615, pilot screen of yeast lifespan reduction project, restrictive growth control (AID 706;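 active means growth inhibition above a set limit, 3 SD over mean compound inhibition, in both replicates, cut at about 43% in these data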;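 further: modified DeaD lifespan yeast strain shifted to restrictive glucose medium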). Conditions: OD615, 48 h, at 10 µM, active compounds read high. The gist of the method:
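Material: modified S. cerevisiae; buffer or medium: CSMM-D glucose medium; doses: one concentration, 10 µM final, 0.25% DMSO; incubation: 48 h compound exposure at 30 °C; detection: optical density at 615 nm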

Assay [3] is described as follows: viability gain of MRP-1-high H69AR cells under doxorubicin, pilot screen, MRP-1 activator project, CellTiter-Glo, duplicate (AID 807;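 active means viability increase at or above a cutoff of the median across tested compounds plus 3 SD, cut at about 8.5% in these data, passing the limit was not always enough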;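 further: compound pretreatment 18-22 h then 72 h combined with doxorubicin; 0% = doxorubicin alone and 100% = vehicle without doxorubicin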). Conditions: H69AR viability with doxorubicin, CellTiter-Glo luminescence; at 10 µM; active compounds read high.
Assay [4] is described as follows: growth suppression of beta-catenin knockout HCT116, pilot screen, human colon tumor cells (AID 823;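 active means cell viability at or below a set limit in both duplicate runs, the limit being the all-compound median minus 4 SD, cut at about 23% in these data, passing the limit was not always enough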;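 further: 0% = wells killed by 20 µM Hyamine and 100% = untreated DMSO cell wells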). Conditions: CellTiter-Glo, 60 h, at 10 µM, active compounds read low.
Assay [5] is described as follows: inhibitors of the yeast RAM network, pilot screen, dse1pr::URA3 reporter, 5-FOA selection (AID 869;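 active means inhibition over a set limit, the all-compound mean plus 3 SD, in both replicate runs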;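 further: 0% = DMSO wells with no growth and 100% = 10 µM 1-NA-PP1 with full growth; RAM network block rescues cells from 5-FOA so hits raise OD615 growth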). Conditions: S. cerevisiae dse1pr::URA3 5-FOA growth, OD615, 2 d; at 10 µM; active compounds read high; strain carries analog-sensitive mutant Cbk1 kinase.
The nature of assay [6]: RAM signaling pathway blockade in yeast – S. cerevisiae, Pdr1DBD-CYC8 efflux-inhibited sensitized strain, primary screen (AID 1298;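 active means RAM network inhibition above 8.4% in each of two replicates, 3 SD over the compound average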;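 further: 0% = DMSO untreated cells without growth and 100% = 10 µM 1-NA-PP1 full growth; higher means more yeast growth rescued from 5-FOA killing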). Conditions: S. cerevisiae cbk1-as DSE1-URA3 strain, 5-FOA growth OD615, 2 d; at 50 µM; active compounds read high.
Assay [7] can be described thus: growth suppression of PTEN-deleted HCT116, pilot screen, cell-based, HCT116 clonal line, CellTiter-Glo (AID 824;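 active means viability at or below 27.92% in each of two runs, the all-compound median minus 4 SD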;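 further: 0% = 20 µM Hyamine control and 100% = vehicle cell control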). Conditions: 60 h, at 10 µM, active compounds read low.

A number with no mark means an inactive call. Inconclusive results are not listed. The source made the active and inactive calls.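 How the source made its calls, unless noted: active means growth inhibition above 25% in both replicates, a cutoff set 3 SD above the mean; inconclusive means above 25% in only one replicate; inactive means the rest.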

For the compound `CC(C)CC(NC(=O)C1CCC(C)CC1)C(=O)Nc1ccccn1` (stereo not drawn), the growth inhibition in assay [1] is -11.7%; in assay [2], 2.61%. Moreover, the viability increase in assay [3] is -1.42%. In assay [4], the viability was 92.9%. Further, in assay [5], the inhibition was 0.5%. The RAM network inhibition in assay [6] was 3.07%.

Regarding `CC1=CCC(C(=O)O)C(C(=O)O)C1` (stereo not drawn), the growth inhibition was -2.08% in assay [1] and -10.3% in assay [2]. Moreover, the viability increase in assay [3] was -2.04%. Moreover, the viability in assay [7] is 95.7%. Further, the inhibition in assay [5] is 1.69%. Besides, the RAM network inhibition in assay [6] is 1.34%.

With `CCOC(=O)c1ccccc1NC(=O)CC1Nc2ccccc2NC1=O` (stereo not drawn), the growth inhibition in assay [1] was -2.62%; in assay [2] it was -8.37%. Besides, in assay [3], the viability increase is -8.1%. In addition, the viability in assay [4] is 55.7%. Besides, in assay [5], the inhibition is 2.19%. Further, in assay [6], the RAM network inhibition was 6.39%.

As for `CC(=O)Nc1cc(OC(=O)c2ccco2)cc(OC(=O)c2ccco2)c1`, the growth inhibition is -22.3% in assay [1] and 3.33% in assay [2]. The viability increase in assay [3] is -2.27%. In assay [4], the viability is 103%. Further, the inhibition in assay [5] is 1.36%. In addition, in assay [6], the RAM network inhibition was 5.4%.

Turning to `O=C(CCn1c(=O)[nH]c2ccsc2c1=O)N1CCc2ccccc2C1`, the values for the growth inhibition in assay [1] and in assay [2] were -13.3% and -4.91%, respectively. Moreover, the viability increase in assay [3] was -0.54%. For the same compound, the viability in assay [4] is 97.7%. For the same compound, the inhibition in assay [5] is 2.71%. Further, the RAM network inhibition in assay [6] is 8.73%.

Regarding `CCOC(=O)/C=c1\sc2n(c1=O)CCN=2`, the growth inhibition is -0.765% in assay [1] and -2% in assay [2]. In addition, the viability increase in assay [3] is -3.32%. Moreover, in assay [4], the viability was 91.9%. The inhibition in assay [5] was 1.44%. The RAM network inhibition in assay [6] was 2.73%.

For `Cc1cc(OCCCCCNCCO)ccc1Cl`, the growth inhibition in assay [1] was -5.31%; in assay [2] it was -3.71%. Besides, the viability increase in assay [3] is -4.62%. The viability in assay [7] is 78%. Besides, the inhibition in assay [5] is 2.05%. In addition, in assay [6], the RAM network inhibition was 1.6%.

As for `COc1ccc(-c2cc3ccccc3n2CC(O)CN2CCOCC2)cc1` (stereo not drawn), the growth inhibition was -4.27% in assay [1] and -5.21% in assay [2]. Further, the viability increase in assay [3] was -6.02%. Further, in assay [4], the viability was 89.7%. Moreover, in assay [5], the inhibition was 0.59%. The RAM network inhibition in assay [6] was 2.87%.

As to `CC(C)(Oc1ccc(Cl)cc1)C(=O)OCC(=O)N1CCCC1`, the growth inhibition was -8.95% in assay [1] and -11% in assay [2]. Besides, in assay [3], the viability increase is -2.58%. The viability in assay [7] is 96.5%. The inhibition in assay [5] was 0.455%. In addition, the RAM network inhibition in assay [6] is -1.13%.

Take `CCCn1c(CN2CCN(c3cccc(Cl)c3)CC2)nc2c1c(=O)n(C)c(=O)n2C`: the figures for the growth inhibition in assay [1] and in assay [2] were -4.45% and -8.51%, respectively. In addition, the viability increase in assay [3] was -4.06%. In addition, the viability in assay [7] was 54%. In addition, the RAM network inhibition in assay [6] is 1.38%.

As for `CCOC(=O)N1CCN(C(=O)CN(c2ccc(Cl)c(C(F)(F)F)c2)S(C)(=O)=O)CC1`, the values for the growth inhibition in assay [1] and in assay [2] were -5.69% and -17.2%, respectively. Further, the viability increase in assay [3] is -4.27%. Moreover, the viability in assay [7] was 90.3%. In addition, the inhibition in assay [5] is -0.06%. The RAM network inhibition in assay [6] was 3.68%.

On to `CC(C)(Oc1ccc(Cl)cc1)C(=O)Nc1ncccn1`, for which the growth inhibition is -5.31% in assay [1] and -3.56% in assay [2]. Further, the viability increase in assay [3] is -2.32%. Further, in assay [7], the viability is 101%. Also, in assay [5], the inhibition was 1.61%. Besides, in assay [6], the RAM network inhibition was 2.05%.

Turning to `NC(=O)C1CCN(c2nc(C3CC3)nc3c2nnn3Cc2ccccc2Cl)CC1`, the values for the growth inhibition in assay [1] and in assay [2] were -11.9% and -3.43%, respectively. Also, the viability increase in assay [3] is -6.11%. Further, in assay [4], the viability was 84.4%. Besides, the inhibition in assay [5] is 3.41%. The RAM network inhibition in assay [6] is 0.99%.

As to `COc1ccccc1C(=O)Nc1nnn(C)n1`, the growth inhibition in assay [1] was -26.5%; in assay [2], 6.7%. The viability increase in assay [3] is -0.45%. In addition, in assay [4], the viability was 108%. Further, the inhibition in assay [5] is 0.84%. For the same compound, the RAM network inhibition in assay [6] was 6.87%.

For the compound `CC(=O)c1ccc(C(=O)Nc2nnc(-c3ccc(Cl)cc3)o2)cc1`, the growth inhibition is -1.45% in assay [1] and 17% in assay [2]. In assay [3], the viability increase was -3.75%. Moreover, the viability in assay [7] is 22.3% (active). The RAM network inhibition in assay [6] was 2.8%.

As for `COc1ccc(C2c3c(oc4ccccc4c3=O)C(=O)N2c2ccccn2)cc1OC` (stereo not drawn), the growth inhibition is -10.4% in assay [1] and -11.2% in assay [2]. Further, the viability increase in assay [3] was -6.93%. For the same compound, in assay [4], the viability is 72.7%. In assay [5], the inhibition is 2.8%. Also, the RAM network inhibition in assay [6] was 2.68%.

Turning to `Cc1nc2c3c4c(sc3n3c(SCC(=O)NCc5ccco5)nnc3n2n1)COC(C)(C)C4`, the growth inhibition was -15.2% in assay [1] and 3.31% in assay [2]. In assay [3], the viability increase was -6.89%. Besides, in assay [4], the viability was 88.7%. Moreover, the inhibition in assay [5] was 1.85%. Besides, the RAM network inhibition in assay [6] is 5.05%.

As to `COc1ccc(CC(=O)Nc2cc(C)c3c(=O)oc4ccccc4c3n2)cc1`, the growth inhibition is -2.25% in assay [1] and 1.88% in assay [2]. Moreover, in assay [3], the viability increase was -4.14%. The viability in assay [4] was 75.3%. In addition, the inhibition in assay [5] was 4.06%. Besides, in assay [6], the RAM network inhibition was 7.11%.

For `COc1ccccc1CC(=O)Nc1ccc(-c2nnc(-c3ccco3)o2)cc1`, the growth inhibition is -3.64% in assay [1] and 8.35% in assay [2]. Also, the viability increase in assay [3] is -2.58%. For the same compound, the viability in assay [7] was 77.7%. Further, in assay [6], the RAM network inhibition is 8.02%.

As for `COc1ccc(-c2nnc(NC(=O)c3cc(Cl)ccc3Cl)o2)cc1`, the growth inhibition was 4.57% in assay [1] and 4.36% in assay [2]. Further, the viability increase in assay [3] is -5.58%. In assay [4], the viability was 35.9%. The inhibition in assay [5] was 2.53%. The RAM network inhibition in assay [6] was 8.05%.

Take `CCc1c(C)sc(NC(=O)C2CCCCC2C(=O)O)c1C(N)=O` (stereo not drawn): the growth inhibition in assay [1] is 15.1%; in assay [2] it was 25.8%. In addition, the viability increase in assay [3] is -4%. In addition, the viability in assay [7] is 101%. In addition, the inhibition in assay [5] is 1.77%. Further, the RAM network inhibition in assay [6] is 9.48%.

For the origin of these results see PubChem BioAssay.
